Test [1] concerns the target T1, Ribonucleoside-diphosphate reductase large subunit (Homo sapiens) (UniProt P23921).
T1 sequence (whole entry): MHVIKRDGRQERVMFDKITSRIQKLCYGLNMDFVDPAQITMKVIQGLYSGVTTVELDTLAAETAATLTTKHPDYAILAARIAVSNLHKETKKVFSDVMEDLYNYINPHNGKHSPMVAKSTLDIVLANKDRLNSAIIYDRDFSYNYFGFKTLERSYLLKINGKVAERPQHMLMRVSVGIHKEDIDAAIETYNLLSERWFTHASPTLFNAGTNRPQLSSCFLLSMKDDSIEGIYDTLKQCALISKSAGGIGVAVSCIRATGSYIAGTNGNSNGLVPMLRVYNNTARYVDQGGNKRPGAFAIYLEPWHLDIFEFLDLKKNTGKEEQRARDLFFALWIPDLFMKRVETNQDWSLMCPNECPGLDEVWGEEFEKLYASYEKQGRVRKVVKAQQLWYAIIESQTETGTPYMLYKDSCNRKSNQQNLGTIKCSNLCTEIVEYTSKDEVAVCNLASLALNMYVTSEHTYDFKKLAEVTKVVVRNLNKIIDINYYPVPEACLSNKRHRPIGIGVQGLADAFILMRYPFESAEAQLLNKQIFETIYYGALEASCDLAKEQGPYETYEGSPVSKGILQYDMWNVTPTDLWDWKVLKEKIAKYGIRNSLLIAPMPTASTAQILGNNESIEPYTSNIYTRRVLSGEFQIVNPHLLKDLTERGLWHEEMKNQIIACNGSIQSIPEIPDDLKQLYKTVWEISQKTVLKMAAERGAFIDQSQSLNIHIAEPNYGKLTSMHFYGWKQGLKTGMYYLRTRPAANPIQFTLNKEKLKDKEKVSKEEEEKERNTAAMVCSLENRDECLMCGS
Put plainly: Inhibition of RRM1 in human U2OS cells assessed as gammaH2AX induction at 0.5 to 125 uM after 2 hrs by FITC/propidium iodide-staining based flow cytometry in absence of SCH900776. Type of test: cell-based. An outline of the steps: (§1)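 U2OS cells were given titrated compound overnight, then kept with or without 0.5 uM SCH 900776 for a further 2 h in the compound's presence. Cells were fixed and permeabilized in 70% ethanol, stained with FITC anti-γH2AX antibody and counterstained with propidium iodide. Read-out was flow cytometry or imaging, given as % γH2AX-positive cells.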
(In general: Flow cytometry measures light scatter and fluorescence of single cells or particles in a stream.)

The target of test [2] is T1, Ribonucleoside-diphosphate reductase large subunit (Homo sapiens). The test is described as follows: Inhibition of RRM1 in human U2OS cells assessed as gammaH2AX induction at 0.5 to 125 uM after 2 hrs by FITC/propidium iodide-staining based flow cytometry in presence of SCH900776. Type of test: cell-based. An outline of the steps:
as §1

The nature of test [3]: Binding affinity to yeast RRM1 assessed as reduction of unbound compound level by line-broadening NMR spectroscopy. Set-up: species or system Saccharomyces cerevisiae.
Test [4] addresses T1, Ribonucleoside-diphosphate reductase large subunit (Homo sapiens). The test is described as follows: Inhibition of RRM1 in human U2OS cells assessed as gammaH2AX induction after 2 hrs by FITC/propidium iodide-staining based flow cytometry in presence of SCH900776. Type of test: cell-based. An outline of the steps: as §1
Test [5] shares this target. Put plainly: Inhibition of RRM1 in human CEM cells assessed as depletion of dATP level at 1 uM after 2 hrs by HPLC analysis. To be noted: CCRF-CEM. Type of test: cell-based. An outline of the steps: (§2)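 CEM cells were treated for 2 h, with untreated cells as control. Pellets were taken up in ice-cold water and deproteinized with an equal volume of 6% TCA. Supernatants were neutralized with NH4OH, then run on ion-pair HPLC (tetrabutylammonium hydroxide/KH2PO4, pH 7.0 gradient) with UV detection at 260 nm. Pool levels are peak AUC, in triplicate.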

Test [6] concerns the target T2, Ribonucleotide reductase (Homo sapiens) (UniProt P23921+Q7LG56). Put plainly: Inhibition of human RRM1/RNR2 activity using CDP as substrate assessed as reduction of dCDP production at 100 uM preincubated for 30 mins followed by substrate addition measured after 1 hr by NMR spectroscopy. Type of test: protein-complex assay. An outline of the steps: (§3)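 Human RRM1 and RNR2 were run at 27 °C in 50 mM d-Tris in D2O, pH 7.6, with 10 mM d-DTT. Compound was preincubated 30 min with active enzyme and 1 mM ATP. CDP was then added to start the reaction, which was heat-quenched after 1 h. 1H NMR measured dCDP formed and CDP consumed against control spectra. Controls were dATP, didox and gemcitabine diphosphate.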

In test [7] the target is T1, Ribonucleoside-diphosphate reductase large subunit (Homo sapiens). Put plainly: Inhibition of RRM1 in human CEM cells assessed as depletion of dCTP level at 1 uM after 2 hrs by HPLC analysis. The class given is cell-based. To be noted: CCRF-CEM. An outline of the steps:
as §2

Test [8] has the same target. The test is described as follows: Inhibition of RRM1 in human CEM cells assessed as depletion of dGTP level at 1 uM after 2 hrs by HPLC analysis. Type of test: cell-based. To be noted: CCRF-CEM. An outline of the steps:
as §2

The subject of test [9] is Saccharomyces cerevisiae. Put plainly: Binding affinity to yeast RRM1 assessed as reduction of unbound-compound level at 200 uM by NOESY-spectroscopy.
Test [10] is described as follows: Competitive binding affinity to yeast RRM1 assessed as reduction in CDP NMR signals by STD-NMR spectroscopy. More on the design: species or system Saccharomyces cerevisiae.
Test [11] concerns the target T2, Ribonucleotide reductase (Homo sapiens). The test is described as follows: Inhibition of human RRM1/RNR2 activity using CDP as substrate assessed as reduction of CDP consumption at 100 uM preincubated for 30 mins followed by substrate addition measured after 1 hr by NMR spectroscopy. Type of test: protein-complex assay. An outline of the steps:
as §3

In test [12] the test system is Saccharomyces cerevisiae. Put plainly: Binding affinity to yeast RRM1 assessed as reduction of free compound level by line-broadening NMR spectroscopy relative to control. More on the design: scale not given: the % may be the effect or the level left.

The term inhibition denotes how much of the control response was suppressed. For orientation: Kd means the equilibrium constant for the complex coming apart. Broadly, the Ki is a measure of affinity in units of concentration, obtained from inhibition or displacement.

Activity calls are given as the source filed them. No cut-off for these calls is given here.

`Nc1ccn([C@@H]2O[C@H](CO)[C@@H](O)C2(F)F)c(=O)n1`: the inhibition entry in test [1] and in test [2] was “Active” throughout.
With `Nc1ccn([C@@H]2O[C@H](CN3CCn4nccc4C3)[C@@H](O)C2(F)F)c(=O)n1`, in test [3], the Kd stood at 200 µM. In addition, the inhibition entry in test [4] is “Dose-dependent effect”; in test [6], 32%; in [11] it was 32%. Besides, the inhibition result in test [5], in test [1], in test [7], in [8] and in test [2] was “Active” in each case. In addition, the result in test [9] was Active. Moreover, in test [10], the inhibition constant (Ki) was found to be 150 µM. In addition, the Activity in test [12] was found to be 27%.
On to `C[C@H](NC[C@H]1O[C@@H](n2ccc(N)nc2=O)C(F)(F)[C@@H]1O)c1ccnn1C`, for which the inhibition entry in test [4] was “Dose-dependent effect”. Besides, the inhibition result in test [1] and in test [2] was “Active” throughout.
For the compound `Nc1ccn([C@@H]2O[C@H](CNCc3ccco3)[C@@H](O)C2(F)F)c(=O)n1`, in test [4], the inhibition result is “Dose-dependent effect”. The inhibition entry in [1] and in [2] was “Active” throughout.
Regarding `Nc1ccn([C@@H]2O[C@H](CNCCN3CCCC3=O)[C@@H](O)C2(F)F)c(=O)n1`, the inhibition entry in test [4] was “Dose-dependent effect”. The inhibition result in test [1] and in [2] was “Active” each time.

Values taken from ChEMBL document CHEMBL3232973, “The identification of novel 5'-amino gemcitabine analogs as potent RRM1 inhibitors” (Bioorg Med Chem, 2014).
